{"source": "paper PMC10213863", "about": "(Cell Reports Medicine, 2023)", "format_in_all_cases": "cell-based", "key": {"TLR7 [1]": {"target": "T1, TLR7 (Homo sapiens, UniProt Q9NYK1)", "T1 sequence (Q9NYK1 27-1049)": "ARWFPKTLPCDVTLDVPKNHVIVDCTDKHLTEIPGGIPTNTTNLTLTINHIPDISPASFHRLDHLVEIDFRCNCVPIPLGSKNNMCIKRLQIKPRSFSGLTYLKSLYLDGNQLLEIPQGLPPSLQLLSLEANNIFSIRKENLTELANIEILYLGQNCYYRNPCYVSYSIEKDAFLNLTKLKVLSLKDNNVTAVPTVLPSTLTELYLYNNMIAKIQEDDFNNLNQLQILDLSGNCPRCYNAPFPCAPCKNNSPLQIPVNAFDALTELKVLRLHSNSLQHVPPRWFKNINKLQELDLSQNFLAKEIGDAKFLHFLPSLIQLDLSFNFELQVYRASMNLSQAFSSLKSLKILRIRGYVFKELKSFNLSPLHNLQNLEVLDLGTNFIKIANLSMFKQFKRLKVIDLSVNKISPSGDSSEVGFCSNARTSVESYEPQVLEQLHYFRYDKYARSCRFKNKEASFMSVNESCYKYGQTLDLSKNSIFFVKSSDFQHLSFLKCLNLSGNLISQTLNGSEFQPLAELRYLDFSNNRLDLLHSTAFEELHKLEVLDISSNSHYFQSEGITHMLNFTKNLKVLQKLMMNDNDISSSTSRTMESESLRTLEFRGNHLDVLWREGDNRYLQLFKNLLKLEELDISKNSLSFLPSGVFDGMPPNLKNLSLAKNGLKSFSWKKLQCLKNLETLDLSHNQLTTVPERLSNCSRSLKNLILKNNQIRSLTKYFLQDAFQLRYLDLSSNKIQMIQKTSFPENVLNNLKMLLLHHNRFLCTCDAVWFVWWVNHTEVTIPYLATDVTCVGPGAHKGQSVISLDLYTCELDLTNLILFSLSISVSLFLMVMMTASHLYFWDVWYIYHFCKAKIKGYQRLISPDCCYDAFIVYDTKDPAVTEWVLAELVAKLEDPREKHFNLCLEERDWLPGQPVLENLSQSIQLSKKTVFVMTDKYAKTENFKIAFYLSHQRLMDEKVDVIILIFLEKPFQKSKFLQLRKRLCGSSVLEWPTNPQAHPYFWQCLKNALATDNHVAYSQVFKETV", "assay": "HEK293-NFkB-luciferase reporter cells transfected with TLR7, R848 stimulation", "conditions": "IC50, TLR7 response in HEK transfectants, mean ± SD", "how_it_was_run": "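HEK293-NFkB-luciferase cells stably expressing HA-tagged human TLR7 or TLR8 were pre-treated 60 min at 37°C, 5% CO2 with increasing concentrations of test compound or 0.25% v/v DMSO. They were then stimulated 6 h with R848: 0.3 μM for TLR7, 4 μM for TLR8. Luciferase activity […] was read by Bright-Glo luminescence.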"}, "TLR7 [2]": {"target": "T1, TLR7", "assay": "Isolated human pDC assay, ssRNA-driven IFN-α", "conditions": "fixed dose of MHV370", "how_it_was_run": "(§1)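 pDCs were negatively enriched from PBMCs and resuspended in RPMI1640 with 10 ng/mL recombinant human IL-3. They were pre-treated 30 min with test compound or 0.25% v/v DMSO. Stimulation was 20 h at 37°C, 5% CO2 with ssRNA40 (10 μg/mL plus 25 μg/mL DOTAP) or ODN2216 (0.3 μM). IFN-α in supernatants was read by AlphaLisa; viability by CellTiter-Glo.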"}, "TLR9": {"target": "T2, TLR9 (Homo sapiens, UniProt Q9NR96)", "T2 sequence (Q9NR96 26-1032)": "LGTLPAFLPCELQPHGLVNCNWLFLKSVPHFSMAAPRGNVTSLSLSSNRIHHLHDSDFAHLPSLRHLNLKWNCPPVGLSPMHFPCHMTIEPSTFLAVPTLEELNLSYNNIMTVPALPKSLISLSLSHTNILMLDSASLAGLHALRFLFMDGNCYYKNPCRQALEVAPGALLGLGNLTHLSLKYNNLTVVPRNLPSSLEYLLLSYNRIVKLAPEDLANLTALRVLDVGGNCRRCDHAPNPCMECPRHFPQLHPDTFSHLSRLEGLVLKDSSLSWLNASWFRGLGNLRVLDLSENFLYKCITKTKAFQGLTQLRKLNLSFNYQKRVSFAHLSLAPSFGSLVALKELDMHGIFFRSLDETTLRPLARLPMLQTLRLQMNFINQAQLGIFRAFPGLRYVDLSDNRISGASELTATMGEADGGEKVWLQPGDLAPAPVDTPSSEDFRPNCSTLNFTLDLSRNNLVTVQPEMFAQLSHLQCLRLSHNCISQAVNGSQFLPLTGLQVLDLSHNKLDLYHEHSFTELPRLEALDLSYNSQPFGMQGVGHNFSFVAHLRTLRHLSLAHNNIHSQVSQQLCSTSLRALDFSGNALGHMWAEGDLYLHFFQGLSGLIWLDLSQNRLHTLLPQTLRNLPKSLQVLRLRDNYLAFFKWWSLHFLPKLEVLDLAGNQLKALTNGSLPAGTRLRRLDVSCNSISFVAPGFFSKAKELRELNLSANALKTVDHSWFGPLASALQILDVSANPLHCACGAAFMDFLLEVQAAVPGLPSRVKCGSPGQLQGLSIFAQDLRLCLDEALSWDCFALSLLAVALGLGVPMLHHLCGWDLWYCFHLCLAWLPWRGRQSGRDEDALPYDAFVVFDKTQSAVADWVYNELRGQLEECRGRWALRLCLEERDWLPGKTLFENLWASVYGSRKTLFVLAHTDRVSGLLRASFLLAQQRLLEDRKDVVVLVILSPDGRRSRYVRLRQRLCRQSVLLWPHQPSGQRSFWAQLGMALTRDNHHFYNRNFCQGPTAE", "assay": "Isolated human pDC assay, ODN2216-driven IFN-α", "conditions": "fixed dose of MHV370", "how_it_was_run": "as §1"}}, "note": "Several values for one entry are separate records, joined by “and”; a condition that tells them apart may be missing. Equal values may be shown once."}
{"smiles": "Cc1cc(N2CCc3c(c(C)nn3CC34CCC(NC(=O)[C@@H]5COCCN5)(CC3)CC4)C2)c2cnn(C)c2n1", "note": "[MHV370, (S)-N-(4-((5-(1,6-dimethyl-1H-pyrazolo[3,4-b]pyridin-4-yl)-3-methyl-4,5,6,7-tetrahydro-1H-pyrazolo[4,3-c]pyridin-1-yl)methyl)bicyclo[2.2.2]octan-1-yl)morpholine-3-carboxamide]", "values": [{"measurement": "IC50", "setting": "TLR7 [1]", "value": "1 nM and 1.1 nM"}, {"measurement": "ssRNA-driven IFN-α responses from pDCs", "setting": "TLR7 [2]", "value": "blocked"}, {"measurement": "ODN2216/TLR9-dependent IFN-α secretion from pDCs", "setting": "TLR9", "value": "did not block"}]}
